In ChEMBL document CHEMBL4020839, “Class I HDAC Inhibitors Display Different Antitumor Mechanism in Leukemia and Prostatic Cancer Cells Depending on Their p53 Status” (J Med Chem, 2018):
The source made the active and inactive calls. The rule behind the calls is not given here.

Legend:
Histone deacetylase 9 = Histone deacetylase 9 (Homo sapiens, UniProt Q9UKV0); assay: Inhibition of recombinant human C-terminal His-tagged HDAC9 (604 to 1066 residues) expressed in baculovirus expression system using Boc-Lys(trifluoroacetyl)-AMC as substrate preincubated for 1 hr followed by substrate addition measured after 2 hrs by fluorescence assay
Method in brief: (§1)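 Recombinant HDAC incubated with serial compound dilutions at 30 °C for 1 h. Reaction run 2 h at 30 °C, stopped with developer containing trypsin and TSA. Fluorescence read after 30 min at 360/460 nm. Inhibition relative to control wells; IC50 from variable-slope fit.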

MV4-11 [1] = assay: Downregulation of HDAC6 protein expression in human MV4-11 cells at >= 0.5 uM after 24 hrs by Western blot analysis; type: functional, cell-based
Method in brief: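 MV4-11 cells treated 24 h at 0.25, 0.5, 1 and 2 μM, with 5 μM SAHA as reference. RIPA lysates normalized by BCA, run on 4–12% Bis-Tris gels, probed with primary antibodies at 1/1000 overnight at 4 °C. HDAC6 and acetylated histones/tubulin detected; actin as loading control. Representative of n = 2.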

[2] = biological target: T1, Protein deacetylase HDAC6 (Homo sapiens, UniProt Q9UBN7); assay: Inhibition of HDAC6 (unknown origin) using Boc-Lys(acetyl)-AMC as substrate preincubated for 1 hr followed by substrate addition measured after 2 hrs by fluorescence assay; method in brief: as §1
T1 sequence (Q9UBN7 whole entry): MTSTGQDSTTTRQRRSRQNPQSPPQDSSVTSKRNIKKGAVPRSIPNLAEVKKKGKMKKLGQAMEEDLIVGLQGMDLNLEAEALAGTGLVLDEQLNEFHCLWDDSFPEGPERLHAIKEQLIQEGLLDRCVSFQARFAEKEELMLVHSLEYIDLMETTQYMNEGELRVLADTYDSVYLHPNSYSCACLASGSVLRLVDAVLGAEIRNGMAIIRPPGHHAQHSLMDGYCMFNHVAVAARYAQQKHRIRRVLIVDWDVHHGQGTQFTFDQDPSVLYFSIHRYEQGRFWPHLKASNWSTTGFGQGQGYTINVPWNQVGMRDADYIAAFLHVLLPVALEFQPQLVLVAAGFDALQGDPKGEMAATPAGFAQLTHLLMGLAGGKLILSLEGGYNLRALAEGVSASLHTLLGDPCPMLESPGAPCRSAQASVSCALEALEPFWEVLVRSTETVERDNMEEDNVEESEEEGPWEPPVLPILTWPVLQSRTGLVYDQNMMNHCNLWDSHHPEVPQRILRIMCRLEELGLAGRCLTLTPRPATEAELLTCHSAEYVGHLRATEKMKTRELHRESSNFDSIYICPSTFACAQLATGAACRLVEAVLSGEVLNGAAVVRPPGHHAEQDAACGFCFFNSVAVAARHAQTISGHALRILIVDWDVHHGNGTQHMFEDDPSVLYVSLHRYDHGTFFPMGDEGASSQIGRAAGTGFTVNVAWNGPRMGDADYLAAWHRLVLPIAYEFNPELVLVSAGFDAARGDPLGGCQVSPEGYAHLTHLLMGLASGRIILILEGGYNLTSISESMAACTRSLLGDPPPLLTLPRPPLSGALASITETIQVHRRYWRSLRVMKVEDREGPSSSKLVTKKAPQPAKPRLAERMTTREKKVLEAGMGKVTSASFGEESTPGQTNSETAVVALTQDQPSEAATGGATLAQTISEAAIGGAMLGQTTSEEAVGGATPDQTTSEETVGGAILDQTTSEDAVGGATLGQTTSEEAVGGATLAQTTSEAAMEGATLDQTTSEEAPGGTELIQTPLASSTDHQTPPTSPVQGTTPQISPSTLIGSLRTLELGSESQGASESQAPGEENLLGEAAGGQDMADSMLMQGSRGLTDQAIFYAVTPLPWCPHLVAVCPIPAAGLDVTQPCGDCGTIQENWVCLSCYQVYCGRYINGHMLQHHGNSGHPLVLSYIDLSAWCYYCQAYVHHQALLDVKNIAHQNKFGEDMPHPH

Histone deacetylase 4 = Histone deacetylase 4 (Homo sapiens, UniProt P56524); assay: Inhibition of recombinant human N-terminal GST-tagged/C-terminal His-tagged HDAC4 (627 to 1084 residues) expressed in baculovirus expression system using Boc-Lys(trifluoroacetyl)-AMC as substrate preincubated for 1 hr followed by substrate addition measured after 2 hrs by fluorescence assay; method in brief: as §1
MV4-11 [3] = assay: Antiproliferative activity against human MV4-11 cells assessed as cell death at 10 uM after 48 hrs by CellTiter-Blue assay; type: functional, cell-based
Method in brief: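 MV4-11 and PC-3 cells treated with 10 or 2 μM (or 0 μM) and sampled at 24 and 48 h. Viable cells measured by CellTiter-Blue resorufin fluorescence, read as in the EC50 assay, which is proportional to viable cell number. Representative of n = 2 experiments.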

MV4-11 [4] = assay: Induction of apoptosis in human MV4-11 cells assessed as increase in cleaved caspase-3 level at 1 to 2 uM after 24 hrs by Western blot method; type: functional, cell-based
Method in brief: (§2)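 MV4-11 (1,500,000/well) or PC-3 (300,000/well) grown 12 h, then treated 24 h at 1 and 2 μM, with 5 μM SAHA as reference. RIPA lysis, sonication and centrifugation, BCA normalization. NuPAGE 4–12% Bis-Tris gel in MES, transfer, primary antibodies 1/1000 overnight at 4 °C. Actin as loading control.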

PC-3 [5] = assay: Induction of apoptosis in human PC3 cells assessed as increase in cleaved PARP level at 1 to 2 uM after 24 hrs by Western blot method; type: functional, cell-based; method in brief: as §2
PC-3 [6] = assay: Downregulation of HDAC6 protein expression in human PC3 cells at 1 to 2 uM after 24 hrs by Western blot method; type: functional, cell-based; method in brief: as §2
[7] = biological target: T2, Protein deacetylase HDAC6 (Homo sapiens) (UniProt Q9UBN7); assay: Inhibition of HDAC6 in human PC3 cells assessed as increase in acetylated tubulin level at 1 to 2 uM after 24 hrs by Western blot method; type: cell-based; method in brief: as §2
T2 sequence (whole entry): T1 sequence (Q9UBN7 whole entry)

PC-3 [8] = assay: Downregulation of HDAC1 protein expression in human PC3 cells at 1 to 2 uM after 24 hrs by Western blot method; type: functional, cell-based; method in brief: as §2
MV4-11 [9] = assay: Downregulation of HDAC1 protein expression in human MV4-11 cells at 1 to 2 uM after 24 hrs by Western blot method; type: functional, cell-based; method in brief: as §2
MV4-11 [10] = assay: Cell cycle arrest in human MV4-11 cells assessed as accumulation at G1/S phase at 0.5 uM after 24 hrs by propidium iodide staining based flow cytometry; type: functional
PC-3 [11] = assay: Cell cycle arrest in human PC3 cells assessed as accumulation at G2/M phase up to 2 uM after 24 hrs by propidium iodide staining based flow cytometry; type: functional
[12] = biological target: Histone deacetylase 3 (Homo sapiens) (UniProt O15379); conditions: 0.25 to 2 uM
Histone deacetylase 1 = Histone deacetylase 1 (Homo sapiens, UniProt Q13547); conditions: 0.25 to 2 uM
Sequence of Histone deacetylase 1 (Q13547 whole entry): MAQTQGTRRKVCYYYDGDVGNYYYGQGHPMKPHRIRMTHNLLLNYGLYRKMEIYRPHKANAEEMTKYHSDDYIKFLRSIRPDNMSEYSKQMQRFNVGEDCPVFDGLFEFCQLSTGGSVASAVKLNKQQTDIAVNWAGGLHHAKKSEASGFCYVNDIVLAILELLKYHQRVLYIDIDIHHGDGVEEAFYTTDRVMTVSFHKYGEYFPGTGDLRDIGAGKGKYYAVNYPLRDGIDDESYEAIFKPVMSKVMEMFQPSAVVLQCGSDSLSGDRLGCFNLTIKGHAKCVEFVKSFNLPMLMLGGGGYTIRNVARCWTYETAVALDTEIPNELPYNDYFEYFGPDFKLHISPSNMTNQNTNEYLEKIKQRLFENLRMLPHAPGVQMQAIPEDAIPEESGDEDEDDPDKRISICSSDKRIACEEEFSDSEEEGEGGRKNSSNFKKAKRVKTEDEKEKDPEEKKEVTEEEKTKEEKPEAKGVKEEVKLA

Sequence of Histone deacetylase 4 (P56524 whole entry, the tested form may be a part): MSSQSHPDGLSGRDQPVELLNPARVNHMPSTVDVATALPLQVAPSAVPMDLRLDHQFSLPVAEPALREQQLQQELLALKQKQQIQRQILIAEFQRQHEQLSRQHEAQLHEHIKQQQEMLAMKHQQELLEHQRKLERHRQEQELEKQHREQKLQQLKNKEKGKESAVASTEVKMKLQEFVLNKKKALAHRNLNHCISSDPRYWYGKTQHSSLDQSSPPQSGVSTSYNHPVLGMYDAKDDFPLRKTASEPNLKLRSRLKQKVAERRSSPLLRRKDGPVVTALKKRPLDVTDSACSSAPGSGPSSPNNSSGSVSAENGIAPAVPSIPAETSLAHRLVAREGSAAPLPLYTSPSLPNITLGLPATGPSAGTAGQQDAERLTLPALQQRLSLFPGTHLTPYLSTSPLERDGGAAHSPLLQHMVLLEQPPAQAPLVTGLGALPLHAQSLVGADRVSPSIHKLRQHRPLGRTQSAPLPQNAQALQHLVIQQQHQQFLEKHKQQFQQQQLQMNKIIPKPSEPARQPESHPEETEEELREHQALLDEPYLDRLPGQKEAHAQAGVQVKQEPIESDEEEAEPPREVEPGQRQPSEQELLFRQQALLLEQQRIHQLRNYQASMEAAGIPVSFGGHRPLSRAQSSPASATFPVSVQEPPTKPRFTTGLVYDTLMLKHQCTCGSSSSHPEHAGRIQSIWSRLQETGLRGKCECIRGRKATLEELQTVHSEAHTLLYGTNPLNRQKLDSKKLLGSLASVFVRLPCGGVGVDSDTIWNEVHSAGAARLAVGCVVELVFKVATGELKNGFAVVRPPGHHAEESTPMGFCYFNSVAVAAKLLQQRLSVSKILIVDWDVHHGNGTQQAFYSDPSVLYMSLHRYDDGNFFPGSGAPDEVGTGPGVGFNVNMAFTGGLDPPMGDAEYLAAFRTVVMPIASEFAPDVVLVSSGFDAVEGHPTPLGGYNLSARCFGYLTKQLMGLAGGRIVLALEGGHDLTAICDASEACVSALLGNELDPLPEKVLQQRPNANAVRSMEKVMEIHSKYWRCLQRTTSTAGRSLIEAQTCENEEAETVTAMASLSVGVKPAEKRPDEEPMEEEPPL
Sequence of Histone deacetylase 3 (Homo sapiens) (O15379 whole entry): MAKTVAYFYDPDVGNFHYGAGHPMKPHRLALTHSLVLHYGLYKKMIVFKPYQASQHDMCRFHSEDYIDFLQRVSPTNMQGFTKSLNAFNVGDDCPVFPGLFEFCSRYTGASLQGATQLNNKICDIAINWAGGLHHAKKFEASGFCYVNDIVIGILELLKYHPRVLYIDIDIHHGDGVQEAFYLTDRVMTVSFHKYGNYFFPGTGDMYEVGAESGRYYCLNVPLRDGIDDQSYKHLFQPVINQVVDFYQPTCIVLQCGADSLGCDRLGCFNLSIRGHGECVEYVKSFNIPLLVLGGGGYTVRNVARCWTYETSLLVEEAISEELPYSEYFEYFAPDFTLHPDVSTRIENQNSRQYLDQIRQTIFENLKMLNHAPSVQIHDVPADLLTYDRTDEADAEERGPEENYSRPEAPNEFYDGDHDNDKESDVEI
Sequence of Histone deacetylase 9 (Q9UKV0 whole entry, the tested form may be a part): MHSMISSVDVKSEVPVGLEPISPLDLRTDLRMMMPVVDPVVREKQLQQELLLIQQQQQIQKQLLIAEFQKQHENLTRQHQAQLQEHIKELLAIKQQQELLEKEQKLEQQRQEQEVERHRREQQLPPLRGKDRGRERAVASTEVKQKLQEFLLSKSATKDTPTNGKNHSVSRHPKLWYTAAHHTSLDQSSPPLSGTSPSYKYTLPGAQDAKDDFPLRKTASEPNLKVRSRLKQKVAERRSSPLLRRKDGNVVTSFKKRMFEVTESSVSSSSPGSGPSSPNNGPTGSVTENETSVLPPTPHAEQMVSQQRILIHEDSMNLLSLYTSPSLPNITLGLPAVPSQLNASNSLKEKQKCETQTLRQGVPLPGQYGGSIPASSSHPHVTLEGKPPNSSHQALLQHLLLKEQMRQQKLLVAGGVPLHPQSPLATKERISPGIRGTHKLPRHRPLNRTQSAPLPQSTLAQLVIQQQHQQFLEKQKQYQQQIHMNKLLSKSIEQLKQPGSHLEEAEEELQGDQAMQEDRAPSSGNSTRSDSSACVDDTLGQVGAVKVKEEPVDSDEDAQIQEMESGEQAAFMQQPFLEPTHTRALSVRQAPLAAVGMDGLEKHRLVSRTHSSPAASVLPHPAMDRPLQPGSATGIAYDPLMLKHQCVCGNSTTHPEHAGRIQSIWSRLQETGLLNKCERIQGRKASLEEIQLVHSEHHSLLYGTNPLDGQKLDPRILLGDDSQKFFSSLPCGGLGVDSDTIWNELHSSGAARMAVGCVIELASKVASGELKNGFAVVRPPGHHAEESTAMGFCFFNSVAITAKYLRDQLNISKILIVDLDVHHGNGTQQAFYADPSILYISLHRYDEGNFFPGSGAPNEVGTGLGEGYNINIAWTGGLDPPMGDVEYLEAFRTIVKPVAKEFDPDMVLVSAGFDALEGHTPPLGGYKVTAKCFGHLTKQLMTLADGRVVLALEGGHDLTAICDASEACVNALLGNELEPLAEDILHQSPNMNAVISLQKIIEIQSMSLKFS

SMILES: CCCNNC(=O)c1ccc(NC(=O)[C@H](Cc2c[nH]c3ccccc23)NC(=O)c2ccc(OC)cc2)cc1
- IC50 (Histone deacetylase 9): > 50 µM
- Activity (MV4-11 [1]): Active
- IC50 [2]: 50 to 100 µM
- IC50 (Histone deacetylase 4): > 50 µM
- Activity (MV4-11 [3]): Active
- Activity (MV4-11 [4]): Active
- Activity (PC-3 [5]): inactive
- Activity (PC-3 [6]): inactive
- inhibition [7]: inactive
- Activity (PC-3 [8]): inactive
- Activity (MV4-11 [9]): inactive
- Activity (MV4-11 [10]): Active
- Activity (PC-3 [11]): Active
- inhibition [12]: Active
- inhibition (Histone deacetylase 1): Active
